16 molecules from ChEMBL document CHEMBL4706693, “Design and synthesis of a monocyclic derivative as a selective ACC1 inhibitor by chemical modification of biphenyl ACC1/2 dual inhibitors” (Bioorg Med Chem, 2021) can be followed below.

Series [1] concerns the target T1, Acetyl-CoA carboxylase 1 (Homo sapiens, UniProt Q13085). Briefly: Inhibition of recombinant human N-terminal His6-tagged ACC1 expressed in baculovirus infected Sf9 insect cells using acetyl-CoA as substrate preincubated for 60 mins followed by substrate addition and measured after 30 mins Rapidfire-Mass spectrometry. Put shortly: (§1)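 Human ACC1 or ACC2 from baculovirus-infected SF-9 cells (27 °C, 3 days), purified and dialyzed. Compound in DMSO diluted in 50 mM HEPES pH 7.5, 10 mM MgCl₂, 10 mM tripotassium citrate, 2 mM DTT, 0.001% fatty acid-free BSA. Enzyme and compound preincubated 60 min at room temperature. Substrate added: 50 mM KHCO₃, ATP, acetyl-CoA. Reaction ran 30 min at room temperature.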

The nature of series [2]: Solubility of compound in pH 6.8 buffer. Format: physicochemical. Put shortly: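 Solubility measured at pH 6.8.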
The nature of series [3]: Inhibition of fatty acid synthesis in human HCT-116 cells assessed as reduction in [14C] acetic acid uptake preincubated for 60 mins followed by [14C]acetic acid addition and measured after 2 hrs by topcount scintillation counting method. The format is functional, cell-based. Put shortly: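 HCT-116 cells, 50,000/well, cultured overnight in RPMI with 10% FBS and penicillin/streptomycin at 37 °C, 5% CO₂. Compound added in RPMI with 0.1% fatty acid-free BSA for 60 min. Then 0.1 μCi/well [¹⁴C]acetic acid for 2 h at 37 °C. Cells washed with PBS and radioactivity counted. DMSO wells set as 0%; 100 nM reference inhibitor as 100%. IC50 is the mean of duplicates with 95% CI.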

The target in series [4] is T2, Acetyl-CoA carboxylase 2 (Homo sapiens, UniProt O00763). The experiment in a line: Inhibition of recombinant human N-terminal His6-tagged ACC2 expressed in baculovirus infected Sf9 insect cells using acetyl-CoA as substrate preincubated for 60 mins followed by substrate addition and measured after 30 mins Rapidfire-Mass spectrometry. In outline: as §1
Target sequence in this assay (O00763 whole entry): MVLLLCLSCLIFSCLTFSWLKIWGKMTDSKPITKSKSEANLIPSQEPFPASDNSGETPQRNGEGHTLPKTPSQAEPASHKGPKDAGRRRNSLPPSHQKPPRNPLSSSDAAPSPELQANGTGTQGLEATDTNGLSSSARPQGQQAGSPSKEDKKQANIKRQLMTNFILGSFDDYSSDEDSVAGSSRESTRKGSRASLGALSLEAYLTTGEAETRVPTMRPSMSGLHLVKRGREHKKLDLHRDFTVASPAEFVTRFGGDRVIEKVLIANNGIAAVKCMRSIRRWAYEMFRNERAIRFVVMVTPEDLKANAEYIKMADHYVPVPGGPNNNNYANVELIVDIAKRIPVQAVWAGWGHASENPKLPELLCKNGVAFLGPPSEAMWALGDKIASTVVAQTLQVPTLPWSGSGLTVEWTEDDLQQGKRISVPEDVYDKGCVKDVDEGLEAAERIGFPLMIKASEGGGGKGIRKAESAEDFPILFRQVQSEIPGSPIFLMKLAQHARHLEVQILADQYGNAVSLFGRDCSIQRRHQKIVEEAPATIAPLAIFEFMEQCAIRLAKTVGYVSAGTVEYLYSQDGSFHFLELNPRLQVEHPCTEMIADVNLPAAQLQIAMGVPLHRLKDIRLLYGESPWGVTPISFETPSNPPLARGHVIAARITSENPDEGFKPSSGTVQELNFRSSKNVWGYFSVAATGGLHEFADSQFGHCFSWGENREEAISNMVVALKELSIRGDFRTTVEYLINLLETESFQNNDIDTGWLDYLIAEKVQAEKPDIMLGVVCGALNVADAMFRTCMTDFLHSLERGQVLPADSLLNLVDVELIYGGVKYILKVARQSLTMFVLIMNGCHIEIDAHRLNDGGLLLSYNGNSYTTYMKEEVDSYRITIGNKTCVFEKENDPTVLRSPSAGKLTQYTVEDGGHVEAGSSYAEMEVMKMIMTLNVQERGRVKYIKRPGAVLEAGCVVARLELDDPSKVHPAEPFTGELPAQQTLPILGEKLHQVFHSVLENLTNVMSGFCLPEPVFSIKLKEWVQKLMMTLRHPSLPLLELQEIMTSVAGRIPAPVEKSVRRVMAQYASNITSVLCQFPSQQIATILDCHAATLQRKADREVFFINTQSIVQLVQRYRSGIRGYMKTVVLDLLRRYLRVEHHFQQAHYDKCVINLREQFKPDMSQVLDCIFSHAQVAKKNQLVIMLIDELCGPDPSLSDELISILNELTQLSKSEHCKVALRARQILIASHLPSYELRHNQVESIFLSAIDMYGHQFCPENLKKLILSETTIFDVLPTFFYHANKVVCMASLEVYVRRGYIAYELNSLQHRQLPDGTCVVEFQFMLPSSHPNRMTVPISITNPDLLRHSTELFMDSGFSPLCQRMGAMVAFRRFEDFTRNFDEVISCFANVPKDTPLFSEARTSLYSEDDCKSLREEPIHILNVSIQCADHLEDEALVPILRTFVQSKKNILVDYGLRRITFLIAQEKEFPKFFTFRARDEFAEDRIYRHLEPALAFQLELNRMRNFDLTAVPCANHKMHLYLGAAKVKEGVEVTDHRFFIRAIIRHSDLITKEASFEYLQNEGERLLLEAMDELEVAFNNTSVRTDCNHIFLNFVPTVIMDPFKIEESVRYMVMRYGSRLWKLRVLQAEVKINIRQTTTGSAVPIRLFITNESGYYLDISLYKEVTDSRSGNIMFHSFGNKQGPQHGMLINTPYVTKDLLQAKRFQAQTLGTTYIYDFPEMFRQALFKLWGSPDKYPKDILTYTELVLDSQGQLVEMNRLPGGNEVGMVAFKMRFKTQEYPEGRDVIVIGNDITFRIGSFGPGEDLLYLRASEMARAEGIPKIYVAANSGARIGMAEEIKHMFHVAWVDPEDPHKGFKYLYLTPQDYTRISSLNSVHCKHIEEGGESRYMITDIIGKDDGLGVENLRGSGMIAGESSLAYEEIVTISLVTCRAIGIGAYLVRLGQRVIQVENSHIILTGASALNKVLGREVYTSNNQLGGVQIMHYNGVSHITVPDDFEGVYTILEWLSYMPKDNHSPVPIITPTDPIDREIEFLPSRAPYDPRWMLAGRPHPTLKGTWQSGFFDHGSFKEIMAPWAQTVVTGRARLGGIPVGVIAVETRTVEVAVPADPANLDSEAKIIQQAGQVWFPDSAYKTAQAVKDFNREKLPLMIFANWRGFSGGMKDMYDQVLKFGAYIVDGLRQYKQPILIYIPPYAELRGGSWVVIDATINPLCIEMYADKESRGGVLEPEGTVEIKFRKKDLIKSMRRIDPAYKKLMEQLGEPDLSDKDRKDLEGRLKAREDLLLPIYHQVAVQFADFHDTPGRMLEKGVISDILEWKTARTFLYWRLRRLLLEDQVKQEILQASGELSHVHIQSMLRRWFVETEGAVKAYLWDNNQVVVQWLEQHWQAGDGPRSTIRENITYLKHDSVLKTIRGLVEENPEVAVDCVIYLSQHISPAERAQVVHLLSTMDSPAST
The next series deals with Cytochrome P450 2C9 (Homo sapiens, UniProt P11712). Briefly: Inhibition of CYP2C9 (unknown origin) relative to control. The format is ADME.
The nature of series [5]: Permeability of compound at pH 7.4 by PAMPA. Format: ADME. As to conditions: read-out: permeability. In general terms: In PAMPA a lipid-coated filter parts donor from acceptor wells.
The nature of series [6]: Metabolic stability in human liver microsomes. Format: ADME, Microsome. As to conditions: read-out: Stabilty.
Series [7] can be described thus: Lipophilicity, log D of compound. As to conditions: octanol/water. Format: physicochemical.
Another series addresses T3, Cytochrome P450 2C8 (Homo sapiens, UniProt P10632).
T3 sequence (P10632 whole entry): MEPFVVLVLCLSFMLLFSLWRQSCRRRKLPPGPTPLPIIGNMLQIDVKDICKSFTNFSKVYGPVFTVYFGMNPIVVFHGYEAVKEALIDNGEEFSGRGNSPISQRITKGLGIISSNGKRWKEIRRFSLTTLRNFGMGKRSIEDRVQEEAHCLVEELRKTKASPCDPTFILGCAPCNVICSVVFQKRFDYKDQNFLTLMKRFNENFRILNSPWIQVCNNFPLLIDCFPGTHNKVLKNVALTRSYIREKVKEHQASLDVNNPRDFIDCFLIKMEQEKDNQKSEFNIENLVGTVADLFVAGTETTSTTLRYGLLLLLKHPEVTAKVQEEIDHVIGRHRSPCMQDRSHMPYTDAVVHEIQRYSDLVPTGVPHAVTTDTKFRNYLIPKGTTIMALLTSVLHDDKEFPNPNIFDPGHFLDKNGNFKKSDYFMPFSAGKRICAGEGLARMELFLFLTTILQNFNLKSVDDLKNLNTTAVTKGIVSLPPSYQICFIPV
The experiment in a line: Inhibition of CYP2C8 (unknown origin) relative to control. Format: ADME.

Series [8] in a line: Permeability of compound at pH 5 by PAMPA. The format is ADME. As to conditions: read-out: permeability.
Series [9] can be described thus: Solubility of compound in pH 1.2 buffer. The format is physicochemical.
A short description of series [10]: Oral bioavailability in ICR mouse at 1 mg/kg. Format: ADME, organism-based. As to conditions: in vivo. In outline:
(§2)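 Male ICR mice, n = 3. Doses: 0.1 mg/kg i.v. and 1 mg/kg p.o. AUC covers 0–8 h.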

Series [11] is described as follows: Metabolic stability in mouse liver microsomes. Format: ADME, Microsome. As to conditions: read-out: Stabilty.
The next series deals with Mus musculus. The experiment in a line: Inhibition of fatty acid synthesis in human HCT-116 cells xenografted BALB/cA Jc1 nu/nu mouse assessed as reduction in malonyl-CoA concentration in tumor at 100 mg/kg, po administered as single dose measured after 2 to 16 hrs by RPLC-MS/MS analysis. As to conditions: time 2-16 hrs. Format: functional, organism-based. In outline: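 Female BALB/cA Jcl-nu/nu mice, 6 weeks old, carrying s.c. hind-flank HCT-116 xenografts (cells in HBSS with Matrigel). Mice randomized by tumor volume. Single oral dose of 100 mg/kg in 0.5% methyl cellulose, or vehicle. Tumors collected 2 and 16 h after dosing, snap-frozen and pulverized under liquid N₂. Malonyl-CoA measured by RPLC-MS/MS against a calibration curve with [¹³C₃]-malonyl-CoA as internal standard.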
A general note: In xenograft studies the graft and the host belong to different species.

Series [12] in a line: AUC (0 to 8 hrs) in ICR mouse at 0.1 mg/kg, iv or 1 mg/kg, po. As to conditions: in vivo. The format is ADME, organism-based. Set-up: dose 1 mg/kg. Put shortly:
as §2

Series [13] concerns the target T1, Acetyl-CoA carboxylase 1. Briefly: Inhibition of recombinant human N-terminal His6-tagged ACC1 expressed in baculovirus infected Sf9 insect cells at 10 uM using acetyl-CoA as substrate preincubated for 60 mins followed by substrate addition and measured after 30 mins Rapidfire-Mass spectrometry relative to control. As to conditions: time 90.0 min.
Series [14] addresses T2, Acetyl-CoA carboxylase 2. Briefly: Inhibition of recombinant human N-terminal His6-tagged ACC2 expressed in baculovirus infected Sf9 insect cells at 10 uM using acetyl-CoA as substrate preincubated for 60 mins followed by substrate addition and measured after 30 mins Rapidfire-Mass spectrometry relative to control. As to conditions: time 90.0 min.
Target sequence in this assay (O00763 whole entry, looked up): as the sequence (O00763 whole entry) above
The next series is filed under the species Homo sapiens. The experiment in a line: Selectivity ratio of IC50 for inhibition of recombinant human N-terminal His6-tagged ACC2 expressed in baculovirus infected Sf9 insect cells to IC50 for inhibition of recombinant human N-terminal His6-tagged ACC1 expressed in baculovirus infected Sf9 insect cells.

pIC50: −log10 of the molar value. ≈ marks a conversion by molar mass, not a printed value. Calls of active or inactive are those of the source. The calls are words filed in the database; no cut-off is given here.

As usually defined, the pIC50 is the IC50 on a negative log10 scale, so that one unit is a factor of ten. In general, solubility refers to how much of the substance goes into solution per volume. Read a high solubility as a readily soluble substance. For the molecule `CC(=O)NC(C)c1ccc(OCc2c(F)cc(Oc3cccc(OCC4CC4)c3)cc2F)nn1` (centres undefined), the pIC50 at Acetyl-CoA carboxylase 1 [1] is 7.51; in series [3] it was 6.96; on Acetyl-CoA carboxylase 2 [4] it was less than 5.00. This molecule came in with a solubility in series [2] of 2.3 µg/mL (≈ 4.9 µM).
Broadly, the logD is the decadic logarithm of the distribution of all forms, ionised or not, between an organic phase and buffer at a given pH. A lower logD goes with lower lipophilicity. Usually bioavailability stands for dose-corrected exposure relative to a reference, in per cent. Read a low bioavailability as poor availability. What is called inhibition is the percentage by which the read-out fell short of the control. As a reminder, the AUC(0-t) is the area under the concentration-time curve up to a stated or last time point. Higher therefore signals high exposure. On to `CC(=O)NC(C)c1ccc(OCc2c(F)cc(Oc3cccc(OCC4CC4)c3)cc2F)nc1` (centres undefined), for which the pIC50 at Acetyl-CoA carboxylase 1 [1] is 7.77; in series [3], 7.62; at Acetyl-CoA carboxylase 2 [4], less than 5.00. The “inhibition (INH)” value against Cytochrome P450 2C9 was -13.8%; on Cytochrome P450 2C8 it was 32%. Further, the solubility in [2] and in series [9] was less than 0.23 µg/mL each time. For the same molecule, the Papp is 68.3 ×10⁻⁶ cm/s in series [5] and 66.2 ×10⁻⁶ cm/s in series [8]. For the same molecule, the microsomal CLint in series [6] was 12 µL/min/mg; in series [11], 17 µL/min/mg. In series [7], this molecule came in with a logD of 4.82. Further, in series [10], the bioavailability amounted to 70.5%. Further, the inhibition entry with Mus musculus is “Active”. In [12], the AUC(0-t) amounted to 5350 ng·h/mL.
Regarding `CC(=O)NC(C)c1ccc(OCc2ccc(Oc3cccc(OCC4CC4)c3)cc2)cc1` (centres undefined), the pIC50 at Acetyl-CoA carboxylase 1 [1] was 6.66; in series [3], 6.38; on Acetyl-CoA carboxylase 2 [4], less than 5.00.
`COCCc1ccc(Oc2ccc(-c3ccc(C(C)NC(C)=O)cc3)cc2)cc1` (centres undefined): the inhibition at Acetyl-CoA carboxylase 1 [13] came out at 49%; on Acetyl-CoA carboxylase 2 [14], 6%. For the same molecule, the pIC50 at Acetyl-CoA carboxylase 2 [4] was less than 4.52.
Take `CC(=O)NC(C)c1ccc(OCc2ccc(Oc3cccc(OCC4CC4)c3)cc2F)cc1` (centres undefined): the pIC50 on Acetyl-CoA carboxylase 1 [1] is 7.16; in series [3] it was 7.20; on Acetyl-CoA carboxylase 2 [4], less than 5.00.
Consider `CC(=O)NC(C)c1ccc(OCc2c(F)cc(Oc3cccc(OCC4CC4)c3)cc2F)cc1` (centres undefined), for which the pIC50 on Acetyl-CoA carboxylase 1 [1] is 7.82; in series [3], 8.01; at Acetyl-CoA carboxylase 2 [4], less than 5.00. In addition, the “inhibition (INH)” value against Cytochrome P450 2C9 is -22.7%; on Cytochrome P450 2C8 it was 31.4%. Further, the solubility in [2] is less than 0.21 µg/mL; in series [9] it was less than 0.23 µg/mL. The Papp worked out at 11.1 ×10⁻⁶ cm/s in series [5] and 34.6 ×10⁻⁶ cm/s in [8]. The microsomal CLint in series [6] amounted to 30 µL/min/mg; in [11], 36 µL/min/mg. Besides, the logD in series [7] is 5.01. Also, the bioavailability in [10] came out at 31.1%. The AUC(0-t) in series [12] was determined as 1580 ng·h/mL.
`CC(=O)NC(C)c1ccc(-c2ccc(Oc3cccc(OCC4CC4)c3)cc2)cc1` (centres undefined): the figures for the pIC50 on Acetyl-CoA carboxylase 1 [1] and at Acetyl-CoA carboxylase 2 [4] were 7.22 and 6.82, respectively. Moreover, the Ratio IC50 in the series filed under Homo sapiens turned out to be 2.5.
On to `CC(=O)NC(C)c1cnc(OCc2c(F)cc(Oc3cccc(OCC4CC4)c3)cc2F)cn1` (centres undefined), for which the results for the negative logarithm of the IC50 (pIC50) (at Acetyl-CoA carboxylase 1 [1]; in series [3]; on Acetyl-CoA carboxylase 2 [4]) were 7.05, 6.74 and less than 5.00, respectively. In [2], the solubility was determined as 0.46 µg/mL (≈ 0.98 µM).
For `CC(=O)NC(C)c1ccc(OCc2c(F)cc(Oc3cccc(OCC4CC4)c3)cc2F)cn1` (centres undefined) the same measures were 7.42, 7.15, less than 5.00 and 1.5 µg/mL (≈ 3.2 µM).
In the case of `CC(=O)NC(C)c1ccc(OCc2ccc(Oc3cccc(OCC4CC4)c3)cn2)cc1` (centres undefined), the pIC50 on Acetyl-CoA carboxylase 1 [1] is 5.92; in series [3], less than 6.00; on Acetyl-CoA carboxylase 2 [4] it was less than 5.00.
Take `CCCc1ccc(Oc2ccc(-c3ccc(C(C)NC(C)=O)cc3)cc2)cc1` (centres undefined): the inhibition amounted to 38% at Acetyl-CoA carboxylase 1 [13] and 11% on Acetyl-CoA carboxylase 2 [14].
`CC(=O)NC(C)c1ccc(OCc2ccc(Oc3cccc(OCC4CC4)c3)nc2)cc1` (centres undefined): the pIC50 at Acetyl-CoA carboxylase 1 [1] was 6.10; in series [3], 6.05; at Acetyl-CoA carboxylase 2 [4], less than 5.00.
Take `CC(=O)NC(C)c1ccc(Oc2ccc(Oc3cccc(OCC4CC4)c3)cc2)cc1` (centres undefined): the pIC50 on Acetyl-CoA carboxylase 1 [1] was 7.41; at Acetyl-CoA carboxylase 2 [4], 7.70.
For the molecule `COCCc1cccc(Oc2ccc(-c3ccc(C(C)NC(C)=O)cc3)cc2)c1` (centres undefined), the pIC50 on Acetyl-CoA carboxylase 1 [1] was 6.89; on Acetyl-CoA carboxylase 2 [4], 7.01.
Regarding `CCCCOc1cccc(Oc2ccc(-c3ccc(C(C)NC(C)=O)cc3)cc2)c1` (centres undefined), the negative logarithm of the IC50 (pIC50) on Acetyl-CoA carboxylase 1 [1] is 6.92; on Acetyl-CoA carboxylase 2 [4], 6.68.
On to `CCCOc1ccc(Oc2ccc(-c3ccc(C(C)NC(C)=O)cc3)cc2)cc1` (centres undefined), for which the inhibition came out at 50% on Acetyl-CoA carboxylase 1 [13] and 51% at Acetyl-CoA carboxylase 2 [14].
